From PubChem
FGF22 binding – binders of human FGF22 protein, primary screen, FGF22 synaptogenesis inhibitor project, biophysical, thermal shift, single point; Fibroblast growth factor 22 (Homo sapiens), Q9HCT0; recombinant FGF22 thermal shift, SYPRO orange fluorescence; percent of sucrose octasulfate shift, DMSO zero; activity (Tm shift, normalised), % at 9.99 µM; 340,000 compounds, 1.5% hits; AID 651658, 2012;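 active means mean Tm shift, scaled 0 neutral to 100 positive control, at about 1.3% or above, every replicate too, limit read from the data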
Target sequence (Q9HCT0 whole entry, looked up): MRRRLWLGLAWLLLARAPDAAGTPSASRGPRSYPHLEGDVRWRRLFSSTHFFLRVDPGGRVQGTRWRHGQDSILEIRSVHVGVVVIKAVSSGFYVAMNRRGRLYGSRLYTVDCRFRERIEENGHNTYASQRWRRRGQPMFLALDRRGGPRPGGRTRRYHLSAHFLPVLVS
XiGFP reactiv – activators of inactive X chromosome reactivation, primary screen, imaging, XiGFP fibroblasts, GFP high-content imaging, set 2 | XiGFP mouse fibroblasts, % GFP-positive cells imaging, 3 d; cells co-treated with 5-aza-dC sensitizer; scaled so ellipticine positive control = 100% | activation, % at 7.58 µM | 360,000 compounds, 0.055% hits;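 active means mean normalized replicate activation at least 10% and every replicate at or above 10%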;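 further: 0% = median of on-plate neutral control wells and 100% = ellipticine 6 µM median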
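material = 68-5-11 XiGFP fibroblast line | medium = DMEM plus 5-aza-dC sensitizer | schedule = 3 days compound exposure | benchmarks = positive control ellipticine, 6 µM final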
FN deposit inh – inhibitors of fibronectin matrix deposition, primary screen, AH1F cells, Alexa488-fibronectin fluorescence, plate reader | AH1F fibroblasts, overnight | 350,000 compounds, 0.086% hits | inhibition, % at 12.6 µM | AID 743247, 2014;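 active means mean inhibition across replicates of 30% or more, regardless of how many single replicates reach that level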;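 further: positive control wells lacked labelled fibronectin entirely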
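Schedule: 1 h cell adhesion before compound, then overnight fibronectin incubation; test system: AH1F fibroblast monolayer depositing Alexa488-labelled fibronectin into matrix; quantity: 10000 AH1F cells per well; probe or stimulus: fluorescent fibronectin at 24 nM final; signal: fluorescence, ex 485 nm, em 525 nm; evaluation: percent inhibition as loss of matrix-bound fibronectin fluorescence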
ARNT-TACC3 inh – disruptors of ARNT/TACC3 protein interaction, primary screen, biochemical, AlphaScreen, single concentration; Transforming acidic coiled-coil-containing protein 3 (Homo sapiens), Q9Y6A5; 390,000 compounds, 0.66% hits; inhibition, % at 9.99 µM; AlphaScreen His-ARNT PAS-B/GST-TACC3 binding, luminescence; TACC3 fragment carries E629A point mutation;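 active means mean inhibition of replicates at least 50% and at least half of replicates each reaching 50%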;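 further: 0% = complete ARNT plus TACC3 wells and 100% = ARNT alone without TACC3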
SIRT5 inh – SIRT5 desuccinylase inhibitors, primary screen, biochemical, fluorescence imaging, single point, set 5. inhibition, % at 15 µM. Purified SirT5, succinyl-peptide AMC, trypsin-coupled fluorescence. 330,000 compounds, 1.1% hits; in the data active means inhibition above about 15%
Target sequence (Q9NXA8 whole entry, looked up): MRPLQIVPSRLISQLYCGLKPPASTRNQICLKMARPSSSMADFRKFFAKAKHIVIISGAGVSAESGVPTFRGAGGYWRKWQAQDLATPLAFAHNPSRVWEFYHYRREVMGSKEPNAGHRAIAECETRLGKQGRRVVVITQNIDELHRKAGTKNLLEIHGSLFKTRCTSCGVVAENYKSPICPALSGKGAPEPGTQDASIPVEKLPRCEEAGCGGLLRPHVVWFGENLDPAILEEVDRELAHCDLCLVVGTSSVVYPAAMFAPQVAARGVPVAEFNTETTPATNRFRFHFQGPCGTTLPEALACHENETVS
DENV2 CPE rescue – inhibitors of DENV2 cytopathic effect, primary screen, cell-based, plate reader, single concentration; DENV2-infected cells, cytopathic effect rescue; CPE inhibition, % at 9.99 µM; 350,000 compounds, 1.7% hits; in the data active means CPE inhibition above about 20%, passing the limit was not always enough; tested in BHK-21 cells;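 further: 0% = median of neutral control wells and 100% = median of positive control wells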
Numbers without * were called inactive; . = not tested or not shown. Hits are enriched below; roughly 3.8% of the tested compounds scored in any of these assays.

SMILES	FGF22 binding	XiGFP reactiv	FN deposit inh	ARNT-TACC3 inh	SIRT5 inh	DENV2 CPE rescue
CC1(NCc2ccc(Cl)cc2)COP(=O)(NCc2ccccc2)OC1 (configuration not stated)	-0.2	-0.1	3.0	-15.1	15.8*	-0.8
N#CC1(Nc2cccc(Cl)c2)CCCC1	43.0*	0.2	-4.3	-5.7	.	-5.2
CCN(CC)CCN1C(=O)C(O)=C(C(C)=O)C1c1ccccc1[N+](=O)[O-] (configuration not stated)	-0.1	0.0	-6.7	3.8	.	-5.3
CN1C[C@@H](O)COC[C@H]2O[C@H](CC(=O)NC3CCCC3)CC[C@@H]21	-0.4	0.2	2.5	-2.8	-0.1	13.0
COc1ccc2c3c([nH]c2c1)[C@H](CO)N(C(=O)Nc1ccc(F)cc1)CC31CN(Cc2cc(-c3ccccc3)on2)C1	.	0.0	2.5	.	-0.9	50.2*
O=S1(=O)CCOCCCN1Cc1ccccc1Br	0.0	0.0	-6.5	-13.1	0.1	33.4*
COc1ccc(S(=O)(=O)N2CCOCC2)cc1NC(=O)CSc1n[nH]c(C(C)C)n1	0.2	0.0	-18.6	5.3	20.1*	-2.4
COc1ccc2c3c([nH]c2c1)[C@H](CO)N(S(C)(=O)=O)CC31CCN(CC2CCCCC2)CC1	-0.2	0.1	.	.	.	-2.3
CS(=O)(=O)c1ccc(Cl)c(NC(=O)CSc2nnc(C3CC3)n2C2CC2)c1	1.4*	0.1	-3.6	1.0	1.4	2.0
C[C@@H]1CCCCO[C@H](CN(C)Cc2ccc3c(c2)OCO3)[C@@H](C)CN([C@H](C)CO)C(=O)c2cc(NC(=O)Nc3ccc(C(F)(F)F)cc3)ccc2O1	-1.1	1.1	4.7	30.0	0.6	-18.5
COc1ccc(N2CCN(c3nc4c(c(=O)n(C)c(=O)n4C)n3Cc3ccccc3)CC2)cc1	.	.	.	25.5	.	.
C[C@H]1CN([C@@H](C)CO)C(=O)c2cc(C3=CCCC3)cnc2O[C@@H]1CN(C)C(=O)C1CCC1	-0.1	-0.9	.	-10.3	-4.4	-5.3
C[C@@H]1CN([C@H](C)CO)S(=O)(=O)c2ccc(C3=CCCC3)cc2O[C@@H]1CN(C)Cc1cncnc1	0.0	-0.9	.	-10.2	-7.0	10.4
CC(=O)NC[C@H]1[C@@H](c2ccc(-c3ccccc3F)cc2)[C@@H](CO)N1CCC(F)(F)F	.	-0.1	-16.7	.	0.1	-9.7
COc1ccc(NC(=O)C(c2ccccc2)c2ccccc2)cn1	43.2*	0.3	-1.8	-1.3	1.1	-0.7
Cc1c(C)n(CCCN(C)C)c2ncnc(Nc3ccccc3)c12	-0.1	0.0	0.2	3.8	-1.1	-1.1
CCS(=O)(=O)Nc1ccc2c(c1)C(=O)N(C)C[C@@H](OC)[C@@H](C)CN(C(=O)C1CCC1)[C@@H](C)CO2	.	0.1	.	-8.0	-2.2	8.8
O=C(c1ccccn1)N1CC2(C1)[C@H](c1ccccc1)[C@H](CO)N2Cc1ccc(F)cc1	0.0	0.1	-0.3	.	-3.5	4.0
C[C@H]1CN([C@@H](C)CO)S(=O)(=O)c2ccc(/C=C/c3ccccc3)cc2O[C@H]1CN(C)C(=O)C1CC1	-0.4	-0.1	-5.6	12.0	15.1*	1.9
COc1ccc(S(=O)(=O)N2CCOCC2)cc1NC(=O)COC(=O)c1oc2ccccc2c1C	0.0	0.1	2.6	.	-14.3	-8.2
CCCC#Cc1ccc([C@H]2[C@@H](CO)N(C(C)=O)[C@H]2CNC(=O)C2CCCC2)cc1	.	0.1	-10.0	.	-0.6	-1.5
C[C@@H]1CN([C@@H](C)CO)C(=O)CCCn2nncc2CO[C@H]1CN(C)C(=O)Nc1ccccc1	0.1	0.4	1.3	-2.2	2.8	30.8*
C[C@@H]1CN([C@H](C)CO)C(=O)c2cc(NC(=O)Nc3ccc(C(F)(F)F)cc3)ccc2O[C@@H]1CN(C)Cc1ccc(Cl)c(Cl)c1	0.8	-1.0	5.4	-9.0	5.1	45.8*
O=C(NCCN1CCCC1)C1CCC(=O)N(CCCN2CCOCC2)C1 (configuration not stated)	-0.2	-0.1	6.8	.	-1.9	35.2*
O=C(COC(=O)CN1C(=O)C2CCCCC2C1=O)Nc1ccc(S(=O)(=O)N2CCOCC2)cc1 (configuration not stated)	-0.2	0.8	-9.0	-5.4	-4.1	-0.7
SMILES	FGF22 binding	XiGFP reactiv	FN deposit inh	ARNT-TACC3 inh	SIRT5 inh	DENV2 CPE rescue
CCCCNC(=O)c1onc(CSc2ccc(Cl)cc2)c1C(=O)NCCCC	35.1*	0.1	-12.1	-3.0	0.2	0.3
C=CCSc1nnc(NC(=O)COc2ccc3ccccc3c2)s1	0.1	.	.	-24.9	1.4	1.7
CCCC#Cc1ccc([C@H]2[C@H](C#N)N(C(=O)C3CC3)[C@H]2CO)cc1	-0.3	0.1	4.4	-15.6	1.9	9.6
O=C(Nc1ccc2c(c1)[C@H]1C[C@H](CC(=O)N3CCCCC3)O[C@@H](CO)[C@H]1O2)NC1CCCCC1	.	0.1	6.5	.	.	.
CN(C)c1ccc(N/C=C/C(=O)C(C)(C)C)cc1	.	.	.	26.8*	.	.
O=C1OC(c2ccc(Cl)cc2)=C/C1=C/c1cccnc1	0.1	0.1	-0.1	-2.2	-0.4	8.4
Cc1noc(C)c1NC(=O)N(C)C[C@H]1OCCCC[C@@H](C)Oc2ccc(NC(=O)C3CCCCC3)cc2C(=O)N([C@H](C)CO)C[C@@H]1C	-0.1	-0.6	.	-26.4	-2.5	9.5
C/C=C/c1ccc([C@H]2[C@@H](CO)N(C(=O)C3CC3)C23CN(C(=O)NC(C)C)C3)cc1	0.2	0.2	-0.2	.	-0.6	105.0*
O=C(CN1CCC(C(=O)c2cccc(F)c2)CC1)NCc1cccs1	43.2*	0.1	-0.4	-0.9	0.4	4.7
CCCCNC(=O)c1c(CSc2ccc(Cl)cc2)noc1C(=O)NCCC	0.1	0.1	1.1	-19.9	-3.4	-3.3
CCOc1cc(/C=N/Nc2nn3cnnc3c3ccccc23)ccc1O	0.4	-0.1	8.0	57.0*	5.6	7.3
